Assay outcomes (PubChem)
NF-kB neuron act: compounds increasing NF-kB expression in human neuronal cells | NF-kB reporter expression; stronger effect = higher value | fold change at 12.5 µM | hit rate 1.6% among 190,000; in the data active = fold change above about 3.3
APP 5'UTR act: activates APP 5'UTR luciferase reporter; SH-SY5Y APP 5'UTR luciferase reporter, luminescence; zero percent = DMSO vehicle wells; activation, % at 2 µM; hit rate 1% among 190,000; AID 1276;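 active = activation above a set limit, based on mean plus 3 SD of controls, cut at about 140% in these data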
STAT3 act: increases IL-6 driven STAT3 reporter signal | U3A cells, IL-6 STAT3-luciferase reporter, luminescence; 100% = signal with IL-6 EC80 alone | AID 871 | hit rate 0.91% among 190,000 | activation (% of control), % at 5.6 µM;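 active = activation above the screen-wide mean of compound activation plus 3 SD, cut at about 130% in these data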;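 note: 0% = background luminescence of wells with medium and substrate only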
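Material: human U3A cells carrying STAT3-luciferase construct. Measured by: reporter luminescence signal. Timing: compound 1 h, then IL-6 6 h at 37 °C.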
STAT3 blocker: reduces IL-6 driven STAT3 reporter signal; AID 862; inhibition, % at 5.5 µM; hit rate 0.89% among 190,000; U3A cells, IL-6 STAT3-luciferase reporter, luminescence; host cell line lacks STAT1;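 active = inhibition above the mean inhibition across all screened compounds plus 3 SD, cut at about 44% in these data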;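 note: 0% = DMSO only wells and 100% = 100 µM nifuroxazide control wells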
STAT1 act: increases IFN-gamma driven STAT1 reporter signal. hit rate 2.6% among 200,000. NIH 3T3 STAT1-luciferase reporter, luminescence; 100% = IFN-gamma alone, no compound. activation (% of control), % at 5.5 µM. AID 932;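 active = activation above the screen-wide mean activation plus 3 SD, cut at about 130% in these data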;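 note: raw ratio to IFN-gamma control signal so 100% means no change and 0% no light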
STAT1 blocker: inhibitors of IFN-gamma induced STAT1 signaling. hit rate 0.35% among 200,000. inhibition, % at 5.5 µM. NIH 3T3 STAT1-luciferase reporter, luminescence;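 active = inhibition above a set limit, the mean inhibition across all tested compounds plus 3 SD, cut at about 34% in these data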;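 note: 0% = IFN-gamma with DMSO and 100% = IFN-gamma with 300 µM nifuroxazide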
The depositor's hits bear a star; . = no result given. An excerpt weighted towards active compounds, which were near 4.9% of everything screened.

SMILES	NF-kB neuron act	APP 5'UTR act	STAT3 act	STAT3 blocker	STAT1 act	STAT1 blocker
C(=N\Nc1nc(-c2ccccc2)cs1)/c1cccs1	7.4*	47	122	-14	145*	-54
COCCSc1ccccc1C(=O)Nc1ccc2c(c1)OCCO2	1.2	-4	97	6	104	-4
O=C(Nc1cccc(-c2cn3cccnc3n2)c1)c1ccc2c(c1)OCO2	0.58	16	99	6	100	0
O=C(NCCCN1CCOCC1)c1ccc(-n2nc(C(F)(F)F)cc2-c2cccs2)cc1	0.74	-15	80	24	91	9
Cc1cc(C)n(-c2nc3ccccc3s2)n1	2.1	38	101	1	122	-26
O=C(CSc1cccc[n+]1[O-])c1cc(Cl)ccc1Cl	7*	-27	109	-6	108	-9
CN(C)c1ccc(-n2cc3c(=O)n(C)c(=O)n(C)c3c2)cc1	1.3	20	89	15	134*	-38
CCc1cc(=O)[nH]c(-n2[nH]c(-c3ccccc3)cc2=O)n1	1.2	-1	98	5	98	2
Cc1ccc(NC(=O)COC(=O)[C@H](C)NC(N)=O)c(C)c1	0.89	14	105	1	99	-1
Cc1ccccc1OCCCn1c(=O)sc2ccccc21	2.2	70	91	14	131*	-33
O=C(COc1ccccc1F)N/N=C1\CCCc2ccccc21	3	48	97	2	139*	-43
CC1=Nc2cc([N+](=O)[O-])ccc2NC(C)(C)C1	1.1	136*	105	-7	102	-2
CN(C(=O)COC(=O)c1ccccc1C(=O)N1CCN(c2ccccc2)CC1)c1ccccc1	0.86	0	102	6	102	-4
COc1ccc(-c2c(C#N)c(C)nc3c2C(=O)c2ccccc2-3)cc1	1.1	-3	90	16	96	4
Cc1cc(=O)oc2ccc(OCC(=O)N3CCC(C)CC3)cc12	0.49	7	135*	-35	99	1
Cc1cc(-c2nc3ccccc3[nH]2)ccc1N	5*	107	79	29	116	-20
CCn1c2ccccc2c2cc(Nc3cc(C)nc4ncnn34)ccc21	4.4*	-96	136*	-43	103	-2
O=C(/C=C/c1ccco1)Nc1ccc2c(c1)OCCO2	9.2*	156*	69	41	103	-5
Cc1ccccc1-c1nnc(-c2ccc(Cl)cc2)o1	4.1*	-7	109	-11	138*	-49
COc1cc(C)c(NC(=S)NCCCN2CCOCC2)cc1OC	1.2	21	99	4	103	-4
C=CCn1c(COc2ccccc2)nnc1SC(C)C(=O)N/N=C/c1cc(Cl)ccc1O (configuration not stated)	3.5*	-4	105	0	106	-7
O=C(Nc1nncs1)C1COc2ccccc2O1 (configuration not stated)	1.5	13	111	-9	108	-9
CCOC(=O)c1sc(NC(=O)CSc2ccccn2)c(C#N)c1C	3.8*	2	96	6	104	-3
O=c1c2c(nc3cc(-c4cccc(F)c4)[nH]n13)CCC2	4.2*	109	80	27	130*	-32
Cc1nn(C)c(C)c1CNC(=O)Nc1ccc(Cl)cc1	2	55	104	-2	129*	-33
SMILES	NF-kB neuron act	APP 5'UTR act	STAT3 act	STAT3 blocker	STAT1 act	STAT1 blocker
COc1ccccc1N(C)S(=O)(=O)c1ccc(C(=O)OCC(=O)N2CCC2)cc1	1.5	11	99	3	101	-1
O=C(CCCn1c(=O)[nH]c2ccc(Br)cc2c1=O)NCc1ccc(Cl)cc1	1.2	11	98	5	93	7
COc1ccccc1NS(=O)(=O)c1cccc(NC(=O)c2cc3ccccc3oc2=O)c1	2.8	97	108	-5	140*	-46
CSC(=S)N/N=C(\C)c1ccccc1	5.9*	-3	87	18	109	-11
Clc1cc(Br)ccc1OCCN1CCOCC1	1.3	9	98	4	109	-10
C/C(=N\NC(=O)c1nn(C)c(C)c1Br)c1cccc(NC(=O)c2ccoc2C)c1	1.5	59	84	22	150*	-57
COc1cc(/C=N/NC(=O)CN(Cc2ccco2)S(=O)(=O)c2ccccc2)ccc1O	0.8	.	106	-7	93	8
CSc1nc(N)nc(-c2cccs2)c1C#N	1.2	13	90	16	106	-7
